Compound activity: PubChem BioAssay, Sanford-Burnham Center for Chemical Genomics
hIAP block: human IAP inhibition. inhibition, % at 10 µM. P09923. purified IAP, CDP-Star luminescence, 30 min. actives 0.12% (n = 330,000);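 active = inhibition reaching a set limit with compound at 10 µM in the primary screen, cut at about 35% in these data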
Target sequence (P09923 whole entry, looked up): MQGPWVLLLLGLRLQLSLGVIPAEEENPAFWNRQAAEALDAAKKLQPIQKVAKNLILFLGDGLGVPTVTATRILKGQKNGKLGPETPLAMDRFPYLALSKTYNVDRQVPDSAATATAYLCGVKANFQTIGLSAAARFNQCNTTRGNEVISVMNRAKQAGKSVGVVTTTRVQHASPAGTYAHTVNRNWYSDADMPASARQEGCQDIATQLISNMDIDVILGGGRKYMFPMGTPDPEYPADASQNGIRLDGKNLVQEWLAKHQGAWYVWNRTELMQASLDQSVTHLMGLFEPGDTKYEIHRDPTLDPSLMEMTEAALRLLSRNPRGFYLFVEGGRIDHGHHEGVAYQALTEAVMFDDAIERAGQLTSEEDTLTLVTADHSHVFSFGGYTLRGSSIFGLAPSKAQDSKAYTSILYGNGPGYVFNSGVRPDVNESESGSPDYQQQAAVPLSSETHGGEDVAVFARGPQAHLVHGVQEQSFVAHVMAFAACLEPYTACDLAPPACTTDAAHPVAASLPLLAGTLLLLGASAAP
mIAP inh: blocks mouse intestinal alkaline phosphatase. AID 2806. purified mouse IAP, CDP-Star luminescence, 30 min. actives 0.2% (n = 330,000). inhibition, % at 10 µM;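 active = inhibition of at least 40% at 10 µM in the primary screen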
mIAP activ: increases mouse intestinal alkaline phosphatase activity; muIAP, CDP-Star luminescence, 30 min; hits give high values; 1 = vehicle-only enzyme signal, 0 = enzyme-free wells; actives 0.24% (n = 330,000); activation factor at 10 µM; AID 2805;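 active = activation factor of at least 2 at 20 µM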
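Assay system: mouse IAP enzyme; Reagent: CDP-Star chemiluminescent phosphatase substrate; Compound: DMSO-dissolved test compounds; Incubation: 30 min, room temperature; Technique: luminescence from enzymatic CDP-Star hydrolysis; Controls: DMSO-only wells and no-enzyme negative control.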
bIAP act: increases bovine intestinal alkaline phosphatase activity | purified bovine IAP, CDP-star luminescence, 30 min; hits give high values; fold of DMSO-control signal, blank-subtracted | activation factor at 20 µM | actives 0.17% (n = 200,000) | AID 1016;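 active = activation factor of 2 or more at 20 µM, a signal rise over negative controls twice the positive control's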
hIAP act: human IAP activation; P09923; purified human IAP, CDP-Star luminescence, 30 min; hits give high values; 1 = vehicle-only enzyme, 0 = enzyme-free background; activation factor at 10 µM; actives 0.16% (n = 330,000); AID 2524;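 active = activation factor of the enzyme at least 2-fold when tested at 20 µM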
bIAP inh: intestinal alkaline phosphatase (bovine) inhibition; purified bovine IAP, CDP-star luminescence, 30 min; 190,000 tested, under 10 active; inhibition, % at 20 µM; AID 1019;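 active = over 50% inhibition of intestinal alkaline phosphatase at 20 µM in the single-dose screen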
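Assay system: bovine IAP enzyme; medium: DEA buffer 100 mM, pH 9.8, with MgCl2 1.0 mM, ZnCl2 0.02 mM; doses: 20 µM single dose; incubation: enzyme reaction for 30 min at room temperature; detection: CDP-star luminescence signal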
hIAP act confirm: human IAP activation confirmation; AID 434926; activation (%Activity, negative = activation), % at 8.3 µM; shares compounds with hIAP act; actives 10% (n = 880); purified IAP, CDP-Star luminescence, 30 min; hits give low values;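 active = at least twofold enzyme activation in any of six single-dose repeats, which the averaged readout prints as negative percent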
Hits are given with their value; . = inactive; / = no result shown. In the library only some 0.77% were active in any assay of this set; here they are far more common.

SMILES | hIAP block | mIAP inh | mIAP activ | bIAP act | hIAP act | bIAP inh | hIAP act confirm
Cc1c(S(=O)(=O)Nc2cccc3ccccc23)c(=O)n(C)c(=O)n1C | . | . | . | / | . | / | /
CC(=O)Nc1ccc(NC(=O)Nc2ccc3c(c2)N(C)C(=O)CS3)cc1 | . | . | . | . | . | . | /
C=CCN1C(=O)C2(NNc3ccccc3O2)c2ccccc21 (configuration not stated) | . | . | . | 3.9 | 6.7 | . | -93
O=C1c2[nH]nc(-c3ccccc3O)c2C(c2cccc(Cl)c2)N1Cc1ccco1 (configuration not stated) | . | . | . | . | 2.3 | . | .
Oc1cc(O)cc(/C=C/c2ccc(O)c(O)c2)c1 | . | 78.2 | . | / | . | / | /
O=C(N/N=C/c1cccs1)c1[nH]ncc1Br | . | . | . | / | . | / | /
O=C(COC(=O)c1cn(-c2ccccc2)nc1-c1ccccc1)Nc1ncc(Cl)cc1Cl | . | . | . | / | . | / | /
O=c1c(O)c(-c2ccccc2)oc2cc(O)cc(O)c12 | . | . | . | / | . | / | /
Cc1cc2cc3c(cc2nc1SCC(=O)Nc1nc(C)c(C)s1)OCO3 | . | . | . | . | 2.2 | . | .
CCC(C)(C)NC(=O)CCCSc1nc2ccccc2s1 | . | . | . | . | . | . | /
CCCCc1nc(SCC(=O)Nc2cccc(Cl)c2)n[nH]1 | . | . | . | / | . | / | /
Cc1[nH]n(-c2nc(-c3ccccc3F)cc(=O)[nH]2)c(=O)c1CCO | 72 | . | . | . | . | . | -40
CCOC(=O)C1CCN(CC(O)COc2ccc(C(=O)CC)cc2)CC1 (configuration not stated) | 35.7 | . | . | . | . | . | .
Cc1nnc(SCC(=O)NCc2cccs2)n1-c1ccccc1 | . | . | . | . | 2.1 | . | .
NC1=NN=C(N2N=C(c3ccco3)CC2(O)C(F)(F)F)n2ncnc2C1 (configuration not stated) | . | . | . | . | 2.5 | . | .
COc1ccccc1C(=O)Nc1ccc(-c2nnn(CC(=O)NCc3ccco3)n2)cc1 | . | . | . | / | . | / | /
O=C(NCCC1CCCCN1S(=O)(=O)c1cccs1)C(=O)NCc1ccccc1 (configuration not stated) | . | . | . | / | . | / | /
CC1CC(C)CN(C(=O)C(C)N(C)CC(=O)Nc2ccc(Cl)cc2)C1 (configuration not stated) | . | . | . | . | . | . | /
COc1ccc(/C=N/NC(=O)C(=O)Nc2ccccn2)cc1OC | . | . | . | . | . | . | /
CCn1c(=O)c(C(=O)NNC(=O)c2ccc(Cl)cc2Cl)c(O)c2ccccc21 | . | . | . | / | . | / | /
CC(=O)Nc1cccc(C(=O)NNC(=O)c2n[nH]c(=O)c3ccccc23)c1 | . | . | . | / | 2.3 | / | -125
O=C(NNC(=O)c1ccccc1O)c1cc2ccccc2o1 | . | . | . | / | 2.37 | / | .
Cc1occc1C(=O)NNC(=O)c1ccccc1Br | . | . | . | . | . | . | /
Cc1cc(C)n2nc(CC(=O)NNC(=O)COc3cccc(C)c3C)nc2n1 | . | . | . | / | 2.1 | / | .
O=c1[nH]c(/C=C/c2ccc(Cl)cc2Cl)c([N+](=O)[O-])c(=O)[nH]1 | . | . | . | / | . | / | /
SMILES | hIAP block | mIAP inh | mIAP activ | bIAP act | hIAP act | bIAP inh | hIAP act confirm
CC(C)(C)NCC(=O)c1c[nH]c2ccccc12 | . | . | . | . | 2.1 | . | .
CN(C)C(=S)SCC(=O)Nc1ccc(Cl)cc1Cl | . | . | . | . | . | . | /
Cc1nnc(SCC(=O)NCc2ccccc2)n1-c1ccccc1 | . | . | . | . | . | . | /
Cc1ccc(NC(=S)NNC(=O)c2nnn(-c3ccccc3)c2C)cc1 | . | . | . | . | 2.2 | . | .
CCc1ccc(NC(=O)C2CCN(S(=O)(=O)c3c(C)[nH]c(=O)[nH]c3=O)CC2)cc1 | . | . | . | . | 2.5 | . | .
COc1ccc(OC)c(/C=N/NC(=O)c2[nH]ncc2Br)c1 | . | . | . | / | . | / | /
Cc1c(Cl)cccc1NC(=O)c1cc(-c2ccccc2O)n[nH]1 | . | . | . | . | 2 | . | .
Cc1ccc(CNS(=O)(=O)c2ccc(CN3C(=O)c4cccnc4C3=O)cc2)o1 | . | . | . | / | . | / | /
COc1cccc(/C=N/Nc2nn3cnnc3c3ccccc23)c1O | . | . | . | . | 2 | . | .
O=C1Nc2ccc(Br)cc2C12NNc1ccccc1O2 (configuration not stated) | . | . | . | . | 5 | / | .
Cc1c(C)n(Cc2ccccc2)c2ccc(C(=O)O)cc12 | . | . | . | / | . | / | /
COc1ccc(CCNC(=O)c2cc(-c3ccc(C)cc3O)n[nH]2)cc1OC | . | . | . | . | 2.1 | . | .
CC(Cc1cccs1)NC(=S)Nc1ccccc1 (configuration not stated) | . | . | . | . | . | . | /
COc1ccc(NC(=O)CCN2CCN(S(=O)(=O)c3cc(Cl)ccc3OC)CC2)cc1 | 36 | . | . | . | . | . | .
N#Cc1c(-c2ccccc2)nc(N2CCCCCC2)[nH]c1=O | . | . | . | . | . | . | /
O=C(CSc1ccc(S(=O)(=O)N2CCCCC2)cn1)Nc1ccccc1Br | . | . | . | / | . | / | /
CCOC(=O)C1(Cc2ccc(OC)cc2)CCN(C(=O)c2cc(C)nn2C)CC1 | . | . | . | / | . | / | /
COc1cc(OC)cc(-c2nnc(Nc3nc4c(F)cccc4s3)o2)c1 | . | . | . | . | 2 | . | .
CCn1nnc(-c2ccc(N)cc2)n1 | . | . | . | . | 2 | . | .
Cc1nc(NC(=O)C2CC2)sc1C(=O)Nc1ccccc1Cl | . | . | . | / | . | / | /
O=C(CCCc1ccccc1)Nc1ccnn1C1CCN(Cc2ccccc2)CC1 | . | . | . | / | . | / | /
CCCCCc1c(C)nc(Nc2nc(C)c3cc(OC)ccc3n2)[nH]c1=O | . | . | . | . | 2.1 | . | .
CCCCNC(=O)CCC(=O)NNc1nc2ccccc2c2nc(C)nn12 | . | . | . | . | 2.5 | . | .
COc1ccc(C(=O)NC(=S)NCc2ccco2)cc1 | . | . | . | / | . | / | /
O=C(NNC1=NCCC1)c1ccc(Br)cc1 | . | . | . | . | 2.6 | . | .
SMILES | hIAP block | mIAP inh | mIAP activ | bIAP act | hIAP act | bIAP inh | hIAP act confirm
O=C(NCc1ccc(Cl)cc1)c1ccc2ccccc2n1 | . | . | . | / | . | / | /
COc1cccc(/C=N/Nc2nc(-c3cccnc3)nc3ccccc23)c1 | 58 | . | . | / | . | / | .
CCOc1cccc(OCCOCCOc2ccccc2C(C)=O)c1 | . | . | . | . | 2.2 | . | -219
CCN1/C(=C/c2ccc3ccccc3[n+]2CC)C=Cc2ccccc21 | 36 | . | . | . | . | / | .
NC(=O)c1nnn(-c2cccc(C(F)(F)F)c2)c1-c1ccccc1 | . | . | . | / | . | / | /
O=C(CSc1nnc(-c2ccco2)o1)c1ccc(F)c(F)c1 | . | . | . | . | . | . | /
